One assay deals with T1, Interstitial collagenase (Homo sapiens, UniProt P03956).
T1 sequence (P03956 whole entry): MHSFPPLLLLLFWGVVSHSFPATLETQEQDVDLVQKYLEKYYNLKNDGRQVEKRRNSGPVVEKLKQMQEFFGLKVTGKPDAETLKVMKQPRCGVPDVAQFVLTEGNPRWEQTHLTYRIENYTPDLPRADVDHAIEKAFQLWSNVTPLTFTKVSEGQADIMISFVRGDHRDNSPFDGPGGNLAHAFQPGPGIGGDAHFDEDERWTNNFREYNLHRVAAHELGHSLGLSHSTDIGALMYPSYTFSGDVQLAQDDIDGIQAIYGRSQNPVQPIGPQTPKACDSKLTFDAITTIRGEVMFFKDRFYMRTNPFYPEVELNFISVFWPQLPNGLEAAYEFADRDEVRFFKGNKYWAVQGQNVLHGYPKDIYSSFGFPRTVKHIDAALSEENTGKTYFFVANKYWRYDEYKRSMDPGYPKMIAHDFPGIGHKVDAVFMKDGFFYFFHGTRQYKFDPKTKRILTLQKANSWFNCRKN
The assay can be described thus: In vitro inhibitory activity against matrix metalloprotease -1 (collagenase-1).

The target of a further assay is Stromelysin-1 (Homo sapiens, UniProt P08254). The assay can be described thus: In vitro inhibitory activity against matrix metalloprotease -3 (stromelysin).
Chain of Stromelysin-1 (P08254 whole entry): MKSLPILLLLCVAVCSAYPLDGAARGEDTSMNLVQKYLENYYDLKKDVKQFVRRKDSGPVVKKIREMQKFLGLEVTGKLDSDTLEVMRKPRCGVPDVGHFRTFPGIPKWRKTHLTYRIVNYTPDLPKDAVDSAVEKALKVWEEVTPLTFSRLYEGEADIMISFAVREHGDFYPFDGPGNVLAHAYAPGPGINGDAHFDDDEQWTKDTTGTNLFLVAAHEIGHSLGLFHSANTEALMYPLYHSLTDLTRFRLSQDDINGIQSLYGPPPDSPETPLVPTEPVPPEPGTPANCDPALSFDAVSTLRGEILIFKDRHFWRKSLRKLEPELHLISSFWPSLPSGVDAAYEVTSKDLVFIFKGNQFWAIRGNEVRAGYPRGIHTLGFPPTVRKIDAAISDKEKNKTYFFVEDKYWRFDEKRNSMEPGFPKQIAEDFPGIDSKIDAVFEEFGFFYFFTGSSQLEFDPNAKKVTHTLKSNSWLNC
For another assay, the target named is Collagenase 3 (Homo sapiens, UniProt P45452). As to the kind of experiment: In vitro inhibitory activity against human recombinant matrix metalloprotease-13 (collagenase-3).
The target in the next assay is T2, Matrilysin (Homo sapiens, UniProt P09237).
T2 sequence (P09237 whole entry): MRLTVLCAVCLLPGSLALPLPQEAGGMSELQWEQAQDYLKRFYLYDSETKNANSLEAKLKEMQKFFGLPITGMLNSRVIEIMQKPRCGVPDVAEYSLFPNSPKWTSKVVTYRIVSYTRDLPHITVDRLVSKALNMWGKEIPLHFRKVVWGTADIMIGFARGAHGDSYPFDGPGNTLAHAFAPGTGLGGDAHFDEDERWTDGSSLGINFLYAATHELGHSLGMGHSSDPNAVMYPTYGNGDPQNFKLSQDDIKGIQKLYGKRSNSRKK
The assay can be described thus: In vitro inhibitory activity against matrix metalloprotease-7 (matrilysin, MMP-7). In a few lines:
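Human recombinant truncated enzymes, final MMP-1 8 nM, MMP-3 16 nM, MMP-7 2 nM. Quenched-fluorescence assay with Mca-Pro-Leu-Gly-Leu-Dpa-Ala-Arg-NH₂ (4 µM) in 50 mM Tris pH 7.5, 0.2 M NaCl, 5 mM CaCl₂, 0.02% Brij-35 at 25 °C. Fluorescence (ex 328/em 393 nm) read kinetically for 30 min.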

Assay [1] addresses 72 kDa type IV collagenase (Homo sapiens, UniProt P08253). The assay can be described thus: In vitro inhibitory activity against matrix metalloprotease -2 (gelatinase-A).

Chain of 72 kDa type IV collagenase (P08253 whole entry): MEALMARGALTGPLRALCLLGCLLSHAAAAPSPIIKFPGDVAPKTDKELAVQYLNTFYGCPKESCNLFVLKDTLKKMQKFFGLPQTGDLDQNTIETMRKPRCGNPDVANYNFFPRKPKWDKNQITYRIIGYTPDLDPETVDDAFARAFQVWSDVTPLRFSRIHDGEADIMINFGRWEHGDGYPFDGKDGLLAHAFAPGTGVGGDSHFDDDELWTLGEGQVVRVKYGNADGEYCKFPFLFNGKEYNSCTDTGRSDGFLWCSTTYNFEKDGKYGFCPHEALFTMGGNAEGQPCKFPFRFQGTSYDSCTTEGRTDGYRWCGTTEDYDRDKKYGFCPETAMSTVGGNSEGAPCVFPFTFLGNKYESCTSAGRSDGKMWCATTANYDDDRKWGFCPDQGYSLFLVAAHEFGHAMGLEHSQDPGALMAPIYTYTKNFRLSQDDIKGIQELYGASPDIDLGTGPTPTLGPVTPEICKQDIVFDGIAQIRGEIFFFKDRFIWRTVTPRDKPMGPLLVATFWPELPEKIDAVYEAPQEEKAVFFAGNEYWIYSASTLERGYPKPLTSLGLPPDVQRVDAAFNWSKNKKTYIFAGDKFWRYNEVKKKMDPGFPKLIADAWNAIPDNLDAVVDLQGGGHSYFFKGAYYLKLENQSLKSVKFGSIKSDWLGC

As for `O=C(NO)[C@H]1C[C@H](N2CCCC2)CN1S(=O)(=O)c1ccc(Oc2ccc(F)cc2)cc1`, the IC50 was 20 nM at Interstitial collagenase, 4 nM against Stromelysin-1, less than 0.4 nM at Collagenase 3 and 850 nM against Matrilysin.
Turning to `COc1ccc(S(=O)(=O)N2C[C@@H](NCCc3ccccc3)C[C@@H]2C(=O)NO)cc1`, the IC50 on Interstitial collagenase was 560 nM; on Stromelysin-1 it was 57 nM; against Matrilysin, 1400 nM.
On to `COc1ccc(S(=O)(=O)N2C[C@@H](N3CCCCC3)C[C@@H]2C(=O)NO)cc1`, for which the half-inhibitory concentration (IC50) against Stromelysin-1 is 48 nM; in assay [1], 6 nM; at Collagenase 3 it was 1 nM; against Matrilysin, 7400 nM.
As to `CCCCOc1ccc(S(=O)(=O)N2C[C@@H](N3CCCS3(=O)=O)C[C@@H]2C(=O)NO)cc1`, the IC50 is 230 nM against Interstitial collagenase, 13 nM against Stromelysin-1, less than 0.4 nM on Collagenase 3 and 680 nM against Matrilysin.
In the case of `COc1ccc(S(=O)(=O)N2C[C@@H](N3CCOCC3)C[C@@H]2C(=O)NO)cc1`, the values for the half-maximal inhibitory concentration (IC50) (on Interstitial collagenase; against Stromelysin-1; in assay [1]) were 220 nM, 14 nM and 6 nM, respectively.
Regarding `CCCCCc1ccc(S(=O)(=O)N2C[C@@H](N3CCOCC3)C[C@@H]2C(=O)NO)cc1`, the IC50 was determined as 12 nM on Stromelysin-1, 0.7 nM at Collagenase 3 and 7400 nM at Matrilysin.
As for `COc1ccc(S(=O)(=O)N2C[C@@H](NC(=O)c3ccc(-c4ccccc4)cc3)C[C@@H]2C(=O)NO)cc1`, the IC50 is more than 1000 nM at Interstitial collagenase and 400 nM against Stromelysin-1.
Take `CCCOc1ccc(S(=O)(=O)N2C[C@@H](NC(=O)[C@H](C)O)C[C@@H]2C(=O)NO)cc1`: the half-maximal inhibitory concentration (IC50) at Interstitial collagenase stood at 140 nM; on Stromelysin-1, 8 nM; at Collagenase 3, 1 nM; against Matrilysin, 3500 nM.
In the case of `CCCCOc1ccc(S(=O)(=O)N2C[C@@H](NC(=O)[C@@H](O)CC(C)C)C[C@@H]2C(=O)NO)cc1`, the IC50 at Interstitial collagenase stood at 440 nM; on Stromelysin-1, 10 nM; on Collagenase 3, 0.9 nM; at Matrilysin it was 2400 nM.
For `CC(C)COc1ccc(S(=O)(=O)N2C[C@@H](N3C(=O)CN(C)C3=O)C[C@@H]2C(=O)NO)cc1`, in that order: 300 nM, 3 nM, 2.8 nM and 2300 nM.
For `CS(=O)(=O)N[C@H]1C[C@H](C(=O)NO)N(S(=O)(=O)c2ccc(Oc3ccncc3)cc2)C1`, in that order: 450 nM, 22 nM, 0.8 nM and more than 10000 nM.
For `CCCOc1ccc(S(=O)(=O)N2C[C@@H](NC(=O)COC)C[C@@H]2C(=O)NO)cc1`, in that order: 500 nM, 30 nM, 3 nM and more than 10000 nM.
With `CCCOc1ccc(S(=O)(=O)N2C[C@@H](N3CCCS3(=O)=O)C[C@@H]2C(=O)NO)cc1`, the half-maximal inhibitory concentration (IC50) was 100 nM against Interstitial collagenase, 8 nM against Stromelysin-1, less than 0.4 nM on Collagenase 3 and 840 nM against Matrilysin.
With `COc1ccc(S(=O)(=O)N2C[C@@H](NC(=O)[C@H](C)OCc3ccccc3)C[C@@H]2C(=O)NO)cc1`, the values for the half-inhibitory concentration (IC50) (against Interstitial collagenase; on Stromelysin-1; in assay [1]) were 140 nM, 7 nM and 0.3 nM, respectively.
`CCCCOc1ccc(S(=O)(=O)N2C[C@@H](NC(=O)COC)C[C@@H]2C(=O)NO)cc1`: the 50% inhibitory concentration (IC50) on Interstitial collagenase was determined as 1200 nM; against Stromelysin-1 it was 14 nM; at Collagenase 3, 0.7 nM; against Matrilysin it was 4900 nM.
For `COc1ccc(S(=O)(=O)N2C[C@@H](N(C)S(C)(=O)=O)C[C@@H]2C(=O)NO)cc1`, in that order: 19 nM, 6 nM, 0.5 nM and 520 nM.
For `COc1ccc(S(=O)(=O)N2C[C@@H](N(Cc3cccnc3)C(=O)C(C)C)C[C@@H]2C(=O)NO)cc1`, the half-maximal inhibitory concentration (IC50) on Interstitial collagenase was 270 nM; on Stromelysin-1 it was 10 nM; in assay [1], 2.2 nM; at Collagenase 3, 17 nM.
As to `CCCCOc1ccc(S(=O)(=O)N2C[C@@H](NC(=O)[C@@H](O)C(C)C)C[C@@H]2C(=O)NO)cc1`, the IC50 against Interstitial collagenase came out at 270 nM; against Stromelysin-1, 8 nM; on Collagenase 3 it was 0.8 nM; on Matrilysin, 1700 nM.
For `CN1CC(=O)N([C@H]2C[C@H](C(=O)NO)N(S(=O)(=O)c3ccc(Oc4ccncc4)cc3)C2)C1=O`, in that order: 600 nM, 11 nM, 0.7 nM and 7400 nM.
`O=C(NO)[C@H]1C[C@H](N2CCCCC2)CN1S(=O)(=O)c1ccc(Oc2ccccc2)cc1`: the half-inhibitory concentration (IC50) was 17 nM against Interstitial collagenase, 8 nM at Stromelysin-1, less than 0.4 nM on Collagenase 3 and 610 nM against Matrilysin.
For `CN1CC(=O)N([C@H]2C[C@H](C(=O)NO)N(S(=O)(=O)c3ccc(Oc4ccccc4)cc3)C2)C1=O`, the half-inhibitory concentration (IC50) on Interstitial collagenase was 21 nM; on Stromelysin-1, 6 nM; on Collagenase 3 it was less than 0.4 nM; on Matrilysin, 310 nM.
For `CCOc1ccc(S(=O)(=O)N2C[C@@H](N3C(=O)CN(C)C3=O)C[C@@H]2C(=O)NO)cc1`, in that order: 580 nM, 33 nM, 4 nM and 7500 nM.
For the compound `COc1ccc(S(=O)(=O)N2C[C@@H](NC(=O)[C@H](Cc3ccccc3)OCc3ccccc3)C[C@@H]2C(=O)NO)cc1`, the concentration for half-maximal inhibition (IC50) against Interstitial collagenase worked out at 240 nM; on Stromelysin-1, 10 nM; in assay [1] it was 0.2 nM; on Collagenase 3, 2 nM.
For the compound `COc1ccc(S(=O)(=O)N2C[C@@H](N3CCCS3(=O)=O)C[C@@H]2C(=O)NO)cc1`, the IC50 against Interstitial collagenase worked out at 42 nM; against Stromelysin-1 it was 13 nM; at Collagenase 3, 0.4 nM; against Matrilysin, 1400 nM.
For `CCCOc1ccc(S(=O)(=O)N2C[C@@H](N3C(=O)CN(C)C3=O)C[C@@H]2C(=O)NO)cc1`, in that order: 260 nM, 9 nM, 0.3 nM and 2600 nM.
For the compound `CCCCCc1ccc(S(=O)(=O)N2C[C@@H](N3CCCCC3)C[C@@H]2C(=O)NO)cc1`, the half-inhibitory concentration (IC50) against Interstitial collagenase worked out at 2000 nM; on Stromelysin-1, 12 nM; at Collagenase 3, 0.9 nM; on Matrilysin, 9800 nM.
For `COc1ccc(S(=O)(=O)N2C[C@@H](N3CCS(=O)(=O)CC3)C[C@@H]2C(=O)NO)cc1`, in that order: 300 nM, 23 nM, 1 nM and 7100 nM.
For `CCCCOc1ccc(S(=O)(=O)N2C[C@@H](NC(=O)[C@H](C)O)C[C@@H]2C(=O)NO)cc1`, in that order: 1200 nM, 10 nM, 0.9 nM and 4200 nM.
On to `CCCCOc1ccc(S(=O)(=O)N2C[C@@H](N)C[C@@H]2C(=O)NO)cc1`, for which the half-inhibitory concentration (IC50) worked out at 380 nM against Interstitial collagenase and 8 nM on Stromelysin-1.
With `CNC(=O)N[C@H]1C[C@H](C(=O)NO)N(S(=O)(=O)c2ccc(OC)cc2)C1`, the results for the half-inhibitory concentration (IC50) at Interstitial collagenase, on Stromelysin-1 and on Collagenase 3 were 3100 nM, 300 nM and 27 nM, respectively.
In the case of `CCCOc1ccc(S(=O)(=O)N2C[C@@H](N3CCCCC3)C[C@@H]2C(=O)NO)cc1`, the IC50 against Interstitial collagenase was determined as 210 nM; against Stromelysin-1 it was 9 nM; at Collagenase 3, 0.4 nM; at Matrilysin, 620 nM.
For `COc1ccc(S(=O)(=O)N2C[C@@H](N3C(=O)CN(C)C3=O)C[C@@H]2C(=O)NO)cc1`, in that order: 200 nM, 8 nM, 0.5 nM and 1800 nM.
As for `O=C(NO)[C@H]1C[C@H](N2CCOCC2)CN1S(=O)(=O)c1ccc(Oc2ccccc2)cc1`, the IC50 at Interstitial collagenase is 19 nM; against Stromelysin-1 it was 7 nM; on Collagenase 3 it was less than 0.4 nM; on Matrilysin it was 710 nM.
In the case of `O=C(NO)[C@H]1C[C@H](N2CCCC2)CN1S(=O)(=O)c1ccc(Oc2ccccc2)cc1`, the IC50 against Interstitial collagenase was 19 nM; against Stromelysin-1 it was 5 nM; on Collagenase 3, less than 0.4 nM; against Matrilysin, 790 nM.
Consider `CCCCOc1ccc(S(=O)(=O)N2C[C@@H](NS(=O)(=O)c3cn(C)cn3)C[C@@H]2C(=O)NO)cc1`, for which the IC50 on Interstitial collagenase turned out to be 700 nM; at Stromelysin-1 it was 6 nM.
In the case of `CCCN[C@H]1C[C@H](C(=O)NO)N(S(=O)(=O)c2ccc(OC)cc2)C1`, the results for the IC50 at Stromelysin-1, at Collagenase 3 and against Matrilysin were 87 nM, 5 nM and 2200 nM, respectively.

What is called IC50 is the concentration that gives 50% inhibition.

Source of the values: ChEMBL document CHEMBL1133563, “Development of new hydroxamate matrix metalloproteinase inhibitors derived from functionalized 4-aminoprolines” (J Med Chem, 2000).
